ChEMBL document CHEMBL3272325, “Structure-activity relationships of dimeric Catharanthus alkaloids. 1. Deacetylvinblastine amide (vindesine) sulfate” (J Med Chem, 1978)

Experiments:
[1] = system: B16; assay: Antitumor activity against mouse B16 cells allografted in B6D2F1 mouse assessed as mean survival time at 0.389 mg/kg/day, ip administered on day 1, 5 and 9 (reference value: 20.0 days); type: functional; details: route intraperitoneal
How it was run: (§1)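 Male B6D2F1 mice implanted ip on day 0 with 0.25 mL of a 20% (w/v) B16 melanoma brei. Alkaloid sulfate salts given ip on days 1, 5, 9 or on days 5, 9, 13, groups of 10, against 30 untreated controls. Read-outs: median survival time with range of individual deaths, and percent increase in life span, with survivors counted on day 56.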

[2] = system: Homo sapiens; assay: Neurotoxicity in human assessed as neutropenia at 3 to 4 mg/m'2, iv once weekly dosed through push technique; type: toxicity, organism-based; details: in vivo
[3] = system: P388; assay: Antitumor activity against mouse P388 cells allografted in mouse assessed as increase in life span at 0.9 mg/kg/day, ip administered from day 1 to day 9 relative to untreated control; type: functional; details: route intraperitoneal
How it was run: (§2)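 P388 ascites implanted ip in mice, 10 animals per group. Sulfate salts given ip either daily on days 1-9 or as a single dose on day 1. Median life span was calculated using all deaths and survivors. Percent increase in life span was taken over untreated controls. The highest nontoxic dose was noted.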

[4] = system: B16; assay: Antitumor activity against mouse B16 cells allografted in B6D2F1 mouse assessed as increase in life span at 0.389 mg/kg/day, ip administered on day 5, 9 and 13 measured for 56 days relative to untreated control; type: functional; details: route intraperitoneal; how it was run: as §1
[5] = Toxicity in ip dosed mouse allografted with mouse p388 cells after 1 day; type: organism-based; details: in vivo, read-out: MNTD; how it was run: as §2
[6] = Antitumor activity against mouse Gardner lymphosarcoma cell allografted in mouse at 0.2 to 0.3 mg/kg/day, ip; type: functional; details: route intraperitoneal
How it was run: (§3)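 Ridgeway osteogenic sarcoma and Gardner lymphosarcoma in mice, with sulfate salts given ip daily on days 1-9. Tumor growth inhibition versus controls scored in bands: +++ = 75-100%, ++ = 50-75%, ± = under 25%.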

[7] = system: B16; assay: Antitumor activity against mouse B16 cells allografted in B6D2F1 mouse assessed as mean survival time at 3 mg/kg/day, ip administered on day 5, 9 and 13 (reference value: 20.0 days); type: functional; details: route intraperitoneal; how it was run: as §1
[8] = system: Friend murine leukemia virus; assay: Antimicrobial activity against Friend leukemia virus infected in mouse assessed as inhibition of spleen enlargement at 0.2 mg/kg/day, iv for 10 days relative to untreated control; type: functional; details: 240 h
How it was run: (§4)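 DBA/2 mice bearing Friend leukemia virus were dosed iv for 10 days. Spleen enlargement was compared with untreated controls.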

[9] = system: P388; assay: Antitumor activity against mouse P388 cells allografted in mouse assessed as increase in life span at 6 mg/kg/day, ip after 1 day; type: functional; details: 24 h, route intraperitoneal; how it was run: as §2
[10] = system: B16; assay: Antitumor activity against mouse B16 cells allografted in B6D2F1 mouse assessed as increase in life span at 0.389 mg/kg/day, ip administered on day 1, 5 and 9 measured for 56 days relative to untreated control; type: functional; details: route intraperitoneal; how it was run: as §1
[11] = system: Gallus gallus; assay: Neurotoxicity in iv dosed chicken assessed as neuromuscular disturbance by measuring loss of balance; type: organism-based; details: in vivo
[12] = system: P388; assay: Antitumor activity against mouse P388 cells allografted in mouse assessed as increase in life span at 9 mg/kg/day, ip after 1 day; type: functional; details: 24 h, route intraperitoneal; how it was run: as §2
[13] = system: B16; assay: Antitumor activity against mouse B16 cells allografted in C57Bl/6 mouse assessed as mean survival time at 0.9 mg/kg/day, ip administered on day 1, 5 and 9 (reference value: 24.6 days); type: functional; details: route intraperitoneal
[14] = Acute toxicity in ip dosed mouse; type: organism-based; details: in vivo
[15] = system: P388; assay: Antitumor activity against mouse P388 cells allografted in mouse assessed as increase in life span at 1.8 mg/kg/day, ip after 1 day; type: functional; details: 24 h, route intraperitoneal; how it was run: as §2
[16] = system: P388; assay: Antitumor activity against mouse P388 cells allografted in mouse assessed as increase in life span at 0.27 mg/kg/day, ip administered from day 1 to day 9 relative to untreated control; type: functional; details: route intraperitoneal; how it was run: as §2
[17] = system: B16; assay: Antitumor activity against mouse B16 cells allografted in B6D2F1 mouse assessed as increase in life span at 1.8 mg/kg/day, ip administered on day 5, 9 and 13 measured for 56 days relative to untreated control; type: functional; details: route intraperitoneal; how it was run: as §1
[18] = system: B16; assay: Antitumor activity against mouse B16 cells allografted in B6D2F1 mouse assessed as increase in life span at 1.08 mg/kg/day, ip administered on day 1, 5 and 9 measured for 56 days relative to untreated control; type: functional; details: route intraperitoneal; how it was run: as §1
[19] = system: B16; assay: Antitumor activity against mouse B16 cells allografted in B6D2F1 mouse assessed as mean survival time at 0.389 mg/kg/day, ip administered on day 5, 9 and 13 (reference value: 20.0 days); type: functional; details: route intraperitoneal; how it was run: as §1
[20] = system: Friend murine leukemia virus; assay: Antimicrobial activity against Friend leukemia virus infected in mouse assessed as inhibition of spleen enlargement at 0.25 mg/kg/day, iv for 10 days relative to untreated control; type: functional; details: 240 h; how it was run: as §4
[21] = Antitumor activity against mouse Ridgeway osteogenic sarcoma cells allografted in mouse at 0.2 to 0.3 mg/kg/day, ip; type: functional; details: route intraperitoneal; how it was run: as §3
[22] = system: B16; assay: Antitumor activity against mouse B16 cells allografted in B6D2F1 mouse assessed as mean survival time at 3 mg/kg/day, ip administered on day 1, 5 and 9 (reference value: 20.0 days); type: functional; details: route intraperitoneal; how it was run: as §1
[23] = system: P388; assay: Antitumor activity against mouse P388 cells allografted in mouse assessed as increase in life span at 0.6 mg/kg/day, ip administered from day 1 to day 9 relative to untreated control; type: functional; details: route intraperitoneal; how it was run: as §2
[24] = system: B16; assay: Antitumor activity against mouse B16 cells allografted in B6D2F1 mouse assessed as mean survival time at 1.8 mg/kg/day, ip administered on day 1, 5 and 9 (reference value: 20.0 days); type: functional; details: route intraperitoneal; how it was run: as §1
[25] = system: Rhesus monkey; assay: Neurotoxicity in iv dosed monkey assessed as peripheral neuropathy; details: in vivo
[26] = system: B16; assay: Antitumor activity against mouse B16 cells allografted in B6D2F1 mouse assessed as increase in life span at 1.8 mg/kg/day, ip administered on day 1, 5 and 9 measured for 56 days relative to untreated control; type: functional; details: route intraperitoneal; how it was run: as §1
[27] = system: B16; assay: Antitumor activity against mouse B16 cells allografted in B6D2F1 mouse assessed as increase in life span at 1.08 mg/kg/day, ip administered on day 5, 9 and 13 measured for 56 days relative to untreated control; type: functional; details: route intraperitoneal; how it was run: as §1
[28] = system: B16; assay: Antitumor activity against mouse B16 cells allografted in C57Bl/6 mouse assessed as increase in life span at 0.9 mg/kg/day, ip administered on day 5, 9 and 13 measured for 61 days relative to control; type: functional; details: route intraperitoneal
How it was run: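 C57BL/6 mice implanted ip with 0.5 mL of B16 melanoma brei. Alkaloid sulfate salts given ip on days 1, 5, 9 or on days 5, 9, 13. Percent increase in life span measured against controls; experiment ended at 61 days.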

[29] = system: B16; assay: Antitumor activity against mouse B16 cells allografted in C57Bl/6 mouse assessed as mean survival time at 0.9 mg/kg/day, ip administered on day 5, 9 and 13 (reference value: 21.5 days); details: route intraperitoneal
[30] = Antitumor activity against mouse P1534(J) cells allografted in mouse assessed as tumor growth inhibition at 0.25 mg/kg/day, ip administered from day 1 to day 9 relative to unreated control; type: functional; details: P1534J, route intraperitoneal, read-out: TGI
How it was run: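 P1534(J) leukemia implanted subcutaneously in mice; sulfate salts given ip on days 1-9. Read-out is percent inhibition of tumor growth versus untreated controls.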

CC[C@]1(O)C[C@@H]2CN(CCc3c([nH]c4ccccc34)[C@@](C(=O)OC)(c3cc4c(cc3OC)N(C)[C@H]3[C@@](O)(C(N)=O)[C@H](O)[C@]5(CC)C=CCN6CC[C@]43[C@@H]65)C2)C1.O=S(=O)(O)O [VINDESINE SULFATE]
MST [1]: 37 days | Activity [2]: Toxic | ILS at 0.9 mg/kg/day [3]: 177% | ILS at 0.389 mg/kg/day [4]: 25% | MTD at 24 h [5]: 13.5 mg/kg/day | TGI [6]: 75% | MST [7]: 29.5 days | inhibition in vivo at 0.2 mg/kg/day [8]: 80% | ILS at 6 mg/kg/day [9]: 109% | ILS at 0.389 mg/kg/day [10]: 85% | Activity [11]: Non-toxic | ILS at 9 mg/kg/day [12]: 190% | MST [13]: 39.3 days | LD50 [14]: 6.3 mg/kg | ILS at 1.8 mg/kg/day [15]: 54% | ILS at 0.27 mg/kg/day [16]: 172% | ILS at 1.8 mg/kg/day [17]: 90% | ILS at 1.08 mg/kg/day [18]: 110% | MST [19]: 25 days | inhibition in vivo at 0.25 mg/kg/day [20]: 90% | TGI [21]: 75% | MST [22]: 47.5 days | ILS at 0.6 mg/kg/day [23]: 213% | MST [24]: 48.5 days | Activity [25]: Non-toxic | ILS at 1.8 mg/kg/day [26]: 142% | ILS at 1.08 mg/kg/day [27]: 58% | ILS at 0.9 mg/kg/day [28]: 78% | MST [29]: 38.3 days | inhibition in vivo at 0.25 mg/kg/day [30]: 100%
